APP 5'UTR act: activators of APP 5'UTR luciferase reporter, primary screen, SH-SY5Y cells. actives 1% (n = 190,000). SH-SY5Y APP 5'UTR luciferase reporter, luminescence; zero percent = DMSO vehicle wells. activation, % at 2 µM;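 active = activation above a set limit, based on mean plus 3 SD of controls, cut at about 140% in these data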
p97 inhibitor: inhibitors of human p97 ATPase, primary screen, biochemical; recombinant p97 ATPase, Kinase-Glo ATP luminescence, 3 h; inhibition, % at 8 µM; Transitional endoplasmic reticulum ATPase (Homo sapiens), P55072; actives 0.42% (n = 220,000); in the data active = inhibition above about 15%;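 also: 0% = DMSO vehicle and 100% = wells lacking enzyme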
Target sequence (P55072 whole entry, looked up): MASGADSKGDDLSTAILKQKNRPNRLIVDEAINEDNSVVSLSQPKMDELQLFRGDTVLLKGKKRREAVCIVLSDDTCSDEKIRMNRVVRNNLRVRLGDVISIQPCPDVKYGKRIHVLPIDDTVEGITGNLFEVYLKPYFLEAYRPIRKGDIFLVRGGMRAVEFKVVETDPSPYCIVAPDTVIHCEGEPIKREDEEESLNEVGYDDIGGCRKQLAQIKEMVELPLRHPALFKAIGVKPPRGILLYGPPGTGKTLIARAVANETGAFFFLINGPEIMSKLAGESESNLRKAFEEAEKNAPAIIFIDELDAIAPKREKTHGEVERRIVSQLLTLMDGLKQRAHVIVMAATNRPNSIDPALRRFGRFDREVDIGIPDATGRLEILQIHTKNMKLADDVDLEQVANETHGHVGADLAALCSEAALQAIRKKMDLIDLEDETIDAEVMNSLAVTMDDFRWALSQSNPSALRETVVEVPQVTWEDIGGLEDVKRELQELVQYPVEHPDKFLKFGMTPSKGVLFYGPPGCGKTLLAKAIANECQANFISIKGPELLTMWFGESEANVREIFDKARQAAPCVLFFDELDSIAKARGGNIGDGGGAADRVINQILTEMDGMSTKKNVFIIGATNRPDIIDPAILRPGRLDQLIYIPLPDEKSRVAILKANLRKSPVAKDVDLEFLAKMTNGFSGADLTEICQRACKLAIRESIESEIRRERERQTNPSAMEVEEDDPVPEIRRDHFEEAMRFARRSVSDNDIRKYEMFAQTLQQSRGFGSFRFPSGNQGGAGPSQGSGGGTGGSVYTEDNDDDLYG
STAT1 act: STAT1 signaling activators, primary screen, cell-based, HTS, luciferase reporter | NIH 3T3 STAT1-luciferase reporter, IFN-gamma, luminescence; 100% = IFN-gamma alone, no compound | activation (% of control), % at 5.5 µM | actives 2.6% (n = 200,000) | AID 932, 2007;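 active = activation above the screen-wide mean activation plus 3 SD, cut at about 130% in these data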;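 also: raw ratio to IFN-gamma control signal so 100% means no change and 0% no light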
NF-kB expr up: activators of NF-kB expression in neurons, primary screen, cell-based, HTS; human neuronal cells, NF-kB reporter expression; stronger effect = higher value; fold change at 12.5 µM; actives 1.6% (n = 190,000); in the data active = fold change above about 3.3
Mdm2 ligase inh: MDM2-luciferase reporter signal enhancers, primary screen, MDM2 E3 ligase inhibitor project, cell-based, luminescence, 1536-well; E3 ubiquitin-protein ligase Mdm2 (Homo sapiens), Q00987; cell-based MDM2 ubiquitination luciferase reporter, 2 h; 0 = plate control, 100 = twice control, blank-subtracted; signal enhancement, % at 5 µM; actives 0.11% (n = 210,000);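 active = signal enhancement of 30% or more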;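 also: luminescence tracks abundance of the self-degrading MDM2-luciferase fusion protein; higher signal means inhibition of MDM2 E3 ligase activity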
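System: stable MDM2–luciferase fusion reporter cells / Input: 2000 cells seeded into each well / Schedule: 4 h settle plus 2 h compound, 37 °C / Compound: single-point 5 µM / Buffer or medium: cells held in DMEM / Benchmarks: control and blank well means / Evaluation: percent signal gain over controls, blank-subtracted / Measured by: luciferase luminescence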
Wee1 stabilizer: Wee1 degradation inhibitors, primary screen, cell-based, HeLa, Wee1K328M-luciferase, luminescence; Wee1-like protein kinase (Homo sapiens), P30291; reporter increase, % at 5 µM; AID 1321, 2008; HeLa Luc-Wee1K328M stability; 100% = proteasome inhibitor MG132 effect; actives 1.2% (n = 220,000);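 active = activation above the mean of all tested compounds plus 3 SD, set per screening run, cut at about 8.8% in these data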;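 also: cells exposed to compound for 20 h before luminescence read; 0% = DMSO alone and 100% = MG132 at 30 µM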
Active calls of the source: *; . = no result given. Hits are enriched below; roughly 4.6% of the tested compounds scored in any of these assays.

SMILES | APP 5'UTR act | p97 inhibitor | STAT1 act | NF-kB expr up | Mdm2 ligase inh | Wee1 stabilizer
Cn1c(=O)c2c(nc(Br)n2C/C=N/NC(N)=S)n(C)c1=O | . | 12 | . | . | -12 | 0
Cc1cccc(NC(=O)c2onc3c2CCCC3)c1C | 78 | 0 | 140* | 2.7 | -6 | -1
O=C(O)CCC(=O)NN1C(=O)c2ccccc2NC1c1ccc(F)cc1 (stereo not drawn) | . | -7 | . | . | 4 | -2
Cc1ccc(/C=C/c2nc3ccccc3[nH]2)o1 | 259* | 5 | 90 | 6.5* | -54 | 1
Cn1ccnc1-c1nc2ccccc2[nH]c1=O | -4 | 3 | 101 | 1.1 | 1 | -2
O=C(O)C(C/C(=N/O)c1ccc(Br)cc1)P(=O)(c1ccccc1)c1ccccc1 (stereo not drawn) | . | -7 | . | . | 1 | 0
O=C(Cn1nnc(-c2cccs2)n1)N1CCOCC1 | -1 | 2 | 99 | 1.2 | -33 | 4
Cc1cccc(-c2cc3nc(C)cc(C)n3n2)c1 | 142* | -6 | 150* | 5.9* | -8 | -1
CCN(CC)C(=S)SCC(=O)c1ccc(F)cc1 | 77 | 3 | 133* | 2.1 | -8 | 3
CCOC(=O)c1ccc(COC(=O)c2ccc(-c3nnc(-c4ccccc4)o3)cc2)o1 | 44 | 3 | 130* | . | . | 3
CCOC(=O)c1c(C)oc2c1c(CN1CCN(CCO)CC1)c(O)c1ccccc12 | 120 | 5 | 89 | 2.7 | -3 | 1
CNc1ncc(C(=O)c2ccc(Br)cc2)s1 | 94 | 5 | 140* | 3.5* | -8 | 3
COc1ccc(C(=O)Nc2cc3c(cc2Cl)OCCCO3)cc1 | 134 | 4 | 137* | 4.3* | -7 | 4
COC(=O)c1nn(-c2ccc(Oc3ccccc3)cc2)c(=O)cc1O | -24 | -10 | 75 | 1.2 | -19 | -3
O=C(/C=C/c1ccc2c(c1)OCO2)Nc1cccnc1 | 162* | 0 | 128 | 0.99 | -35 | 4
CC(C)N1C(=O)c2ccccc2N(Cc2ccccc2)S1(=O)=O | . | 4 | . | . | -7 | 10*
COc1ccc(NC(=O)C2C(c3ccccc3)C2(Cl)Cl)cc1 (stereo not drawn) | . | 8 | . | . | -10 | -1
CC(C)(C)C(=O)NC1(C(F)(F)F)NC(=O)N(c2ccccc2F)C1=O (stereo not drawn) | . | 2 | . | . | -15 | -3
COc1ccc2nc(N3CCOCC3)cc(C)c2c1 | 114 | 0 | 120 | 5* | -18 | 0
Nc1nc(NS(=O)(=O)c2ccc(Cl)cc2)nn1-c1ccccc1 | . | 7 | . | . | -6 | -2
CCn1c(C)nc2cc(C(=O)NNC(=S)Nc3ccc(Cl)cc3)ccc21 | . | 8 | . | . | . | 4
Clc1ccc(-n2nnc(-c3cccnc3Cl)n2)cc1Cl | 164* | 5 | 135* | 2.5 | . | 0
O=C(Nc1ccc(Br)cc1)c1cnccn1 | 23 | -5 | 114 | 2 | -4 | 1
Cc1cc(NC(=O)c2ccc3c(c2)OCCO3)no1 | 106 | 3 | 93 | 4* | -14 | 1
Cc1ccc2c(c1)C=CC(C)(C)S2(=O)=O | 12 | 3 | 96 | 1 | 2 | 4
SMILES | APP 5'UTR act | p97 inhibitor | STAT1 act | NF-kB expr up | Mdm2 ligase inh | Wee1 stabilizer
c1ccc2sc(-c3ccc4c(c3)OCO4)nc2c1 | 168* | -25 | 96 | 6.3* | -74 | 14*
COc1cc(/C=C/C(=O)O)cc(S(=O)(=O)N2CCc3ccccc3C2)c1OC | -12 | 6 | 92 | 1.3 | 0 | 2
CCc1sc(NC(=O)CCC(=O)O)nc1-c1cc2ccccc2oc1=O | 11 | -1 | 93 | 1.1 | . | -1
Cc1ccc(NC(=O)COc2ccccc2[N+](=O)[O-])nc1 | 31 | -10 | 95 | 5.5* | -55 | 4
COc1ccc(CNc2oc(-c3cccc4ccccc34)nc2P(=O)(OC)OC)cc1 | 2 | -1 | 108 | 1 | -13 | 9.8*
CCOc1ccc(C(=O)Nc2ccc(NC(=S)NC(=O)CC)cc2)cc1Cl | 6 | -3 | 96 | 1.3 | -4 | 0
O=C(NNC(=O)[C@@H]1CCCC[C@@H]1C(=O)O)c1cccs1 | 33 | 2 | 114 | 1.5 | -1 | 3
O=C(CCCN1C(=O)/C(=C\c2cccs2)SC1=S)NNC(=O)c1cccnc1 | -20 | 5 | 91 | 1.2 | -3 | 10*
O=C(Nc1cccs1)Nc1ccc(F)cc1F | 9 | 6 | 97 | 1.6 | 6 | 9.0*
CC(=O)Cc1nsc(Nc2ccc3c(c2)OCCO3)n1 | 92 | 4 | 148* | 2.1 | -5 | 5
CCNc1nc(N)c(C(=O)c2ccc(Cl)s2)s1 | 58 | 5 | 144* | 3.7* | -34 | 10*
O=C(c1ccco1)N1CCN(c2ccc(Cl)cc2)CC1 | 67 | 0 | 134* | 2.8 | -27 | 5
COCCn1c(/C=C/c2ccccc2)nc2ccccc21 | 109 | -5 | 146* | 3.9* | -27 | -1
CC(=O)c1ccc(Nc2nc(=O)c3cccnc3s2)cc1 | -4 | 2 | 136* | 3.9* | -6 | 1
Clc1ccccc1-c1nc2ccccc2[nH]1 | . | 5 | . | . | -1 | 5
Nn1c(SCc2ccccc2)nnc1-c1ccccn1 | 36 | 2 | 131* | 2 | -11 | 0
COc1ccc2nc(NC(=O)C(NS(=O)(=O)c3cccc4nsnc34)C(C)C)sc2c1 (stereo not drawn) | -10 | 7 | 107 | 0.99 | -4 | 0
Cc1cnc(-c2nnc(N(C)C(=O)c3cccnc3)s2)cn1 | 6 | 1 | 109 | 1.2 | 0 | 5
N#Cc1c(NC(=O)c2cccc(S(=O)(=O)Nc3ccc(C(=O)O)cc3)c2)sc2c1CCCC2 | . | 1 | . | . | -5 | 4
Oc1c(CN2CCCCC2)cc(Br)c2cccnc12 | -67 | 3 | 96 | 2.8 | -8 | -2
COc1ccc(C2CCCN2C(=S)Nc2ccc(C)cc2Cl)cc1OC (stereo not drawn) | 14 | 1 | 97 | 1.1 | -3 | -1
O=[N+]([O-])c1ccccc1SN(Cc1ccccc1)c1ccccn1 | 6 | 6 | 102 | 1.1 | 5 | -1
O=C(Nc1ccc2c(c1)OCO2)c1ccc(=O)[nH]n1 | . | 0 | . | . | . | -2
O=C(CSc1ccc(Cl)cc1)NC1CCCC1 | -16 | 0 | 112 | 1.4 | -10 | 7
CC(Sc1nnc(-c2cccnc2)n1-c1ccccc1F)C(=O)N1CCCc2ccccc21 (stereo not drawn) | -4 | 3 | 99 | 0.76 | . | -1

Screening results as filed in PubChem BioAssay.
